Experimental data taken from ChEMBL document CHEMBL5352450, “Synthesis and structure-activity relationship studies of original cyclic diadenosine derivatives as nanomolar inhibitors of NAD kinase from pathogenic bacteria” (Eur J Med Chem, 2023).
Calls of active or inactive are those of the source. The calls are words filed in the database; no cut-off is given here.

How the values were obtained:
[1] = target: T1, NAD kinase 1 (Listeria monocytogenes serotype 4b (strain F2365), UniProt Q721J8); test: Inhibition of Listeria monocytogenes NADK1 expressed in Escherichia coli assessed as inhibition constant measured every 32 secs for 32 mins by absorbance based analysis
T1 sequence (Q721J8 whole entry): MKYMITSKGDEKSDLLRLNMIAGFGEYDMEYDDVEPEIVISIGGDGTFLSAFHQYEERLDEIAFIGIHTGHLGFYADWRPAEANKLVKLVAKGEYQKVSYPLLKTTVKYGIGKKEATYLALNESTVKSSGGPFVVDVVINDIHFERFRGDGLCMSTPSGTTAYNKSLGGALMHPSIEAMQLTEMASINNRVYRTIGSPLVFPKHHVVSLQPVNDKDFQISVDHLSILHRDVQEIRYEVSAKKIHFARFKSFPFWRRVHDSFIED

[2] = tested on: Listeria monocytogenes; test: Antibacterial activity against Listeria monocytogenes assessed as bacterial growth inhibition in presence of polymyxin B by microplate reader assay; type: functional, organism-based
Summary of the method: (§1)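 Same diluted-culture BHI set-up (S. aureus Xen36 in 25% PBS/10% DMSO; L. monocytogenes EGDe in 25% PBS/1% DMSO) with each compound plus polymyxin B at 20, 40, 60 or 80 µg/mL. Incubated shaking at 200 rpm, 37°C; growth monitored by microplate reader.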

[3] = tested on: Staphylococcus aureus; test: Antibacterial activity against Staphylococcus aureus assessed as reduction in bacterial growth at 0.01 ug/ml incubated for 6 hrs by microplate reader assay; type: functional, organism-based; details: dose 0.01 µg/ml
Summary of the method: (§2)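 Overnight 37°C BHI cultures (S. aureus Xen36; L. monocytogenes EGDe) diluted 1:100 into BHI with compound at 0.01 µg/mL in 25% PBS/10% DMSO (S. aureus) or 25% PBS/1% DMSO (Listeria). Controls: vehicle and 10 µg/mL levofloxacin. Shaken at 200 rpm, 37°C, 6 h; growth read on plate reader as percent growth; n=6 biological replicates, one-way ANOVA.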

[4] = tested on: Staphylococcus aureus; test: Antibacterial activity against Staphylococcus aureus assessed as bacterial growth inhibition in presence of polymyxin B by microplate reader assay; type: functional, organism-based
Summary of the method: as §1

[5] = tested on: Listeria monocytogenes; test: Antibacterial activity against Listeria monocytogenes assessed as reduction in bacterial growth at 0.01 ug/ml incubated for 6 hrs by microplate reader assay; type: functional, organism-based; details: dose 0.01 µg/ml
Summary of the method: as §2

Ki [1] [µM] | SMILES | Activity [2] | Activity [3] | Activity [4] | Activity [5]
16 | NCCCNC(=O)NC[C@H]1O[C@@H](n2c(C#CCN(CC(=O)O)C[C@H]3O[C@@H](n4cnc5c(N)ncnc54)[C@H](O)[C@@H]3O)nc3c(N)ncnc32)[C@H](O)[C@@H]1O |  |  |  | 
0.054 | Nc1ncnc2c1ncn2[C@@H]1O[C@H](CN2CC#Cc3nc4c(N)ncnc4n3[C@@H]3O[C@H](CNS(=O)(=O)CCNC(=O)C2)[C@@H](O)[C@H]3O)[C@@H](O)[C@H]1O | inactive | inactive | Active | inactive
53 | NCCN(CC#Cc1nc2c(N)ncnc2n1[C@@H]1O[C@H](CNC(=O)CC(=O)O)[C@@H](O)[C@H]1O)C[C@H]1O[C@@H](n2cnc3c(N)ncnc32)[C@H](O)[C@@H]1O |  |  |  | 
18 | NCCNC(=O)NC[C@H]1O[C@@H](n2c(C#CCN(CC(=O)O)C[C@H]3O[C@@H](n4cnc5c(N)ncnc54)[C@H](O)[C@@H]3O)nc3c(N)ncnc32)[C@H](O)[C@@H]1O |  |  |  | 
0.177 | Nc1ncnc2c1ncn2[C@@H]1O[C@H](CN2CC#Cc3nc4c(N)ncnc4n3[C@@H]3O[C@H](CNC(=O)NCCCNC(=O)C2)[C@@H](O)[C@H]3O)[C@@H](O)[C@H]1O | inactive | inactive | Active | inactive
5.5 | NCCS(=O)(=O)NC[C@H]1O[C@@H](n2c(C#CCOC[C@H]3O[C@@H](n4cnc5c(N)ncnc54)[C@H](O)[C@@H]3O)nc3c(N)ncnc32)[C@H](O)[C@@H]1O |  |  |  | 
7.6 | Nc1ncnc2c1ncn2[C@@H]1O[C@H](CN2CC#Cc3nc4c(N)ncnc4n3[C@@H]3O[C@H](CNC(=O)NCCNC(=O)C2)[C@@H](O)[C@H]3O)[C@@H](O)[C@H]1O | inactive | inactive | Active | inactive
 | C[C@H]1COc2c(N3CCN(C)CC3)c(F)cc3c(=O)c(C(=O)O)cn1c23 |  |  |  | inactive
6.8 | Nc1ncnc2c1ncn2[C@@H]1O[C@H](CN2CC#Cc3nc4c(N)ncnc4n3[C@@H]3O[C@H](CNC(=O)CC(=O)NCC2)[C@@H](O)[C@H]3O)[C@@H](O)[C@H]1O | inactive | inactive | Active | inactive
0.504 | Nc1ncnc2c1ncn2[C@@H]1O[C@H](CN2CC#Cc3nc4c(N)ncnc4n3[C@@H]3O[C@H](CNC(=O)CCNC(=O)C2)[C@@H](O)[C@H]3O)[C@@H](O)[C@H]1O | inactive | inactive | Active | inactive
19 | NCCC(=O)NC[C@H]1O[C@@H](n2c(C#CCN(CC(=O)O)C[C@H]3O[C@@H](n4cnc5c(N)ncnc54)[C@H](O)[C@@H]3O)nc3c(N)ncnc32)[C@H](O)[C@@H]1O |  |  |  | 
91 | NCCS(=O)(=O)NC[C@H]1O[C@@H](n2c(C#CCN(CC(=O)O)C[C@H]3O[C@@H](n4cnc5c(N)ncnc54)[C@H](O)[C@@H]3O)nc3c(N)ncnc32)[C@H](O)[C@@H]1O |  |  |  | 
 | Nc1ncnc2c1ncn2[C@@H]1O[C@H](COCC#Cc2nc3c(N)ncnc3n2[C@@H]2O[C@H](CO)[C@@H](O)[C@H]2O)[C@@H](O)[C@H]1O |  |  |  | inactive
104 | NCC(=O)NC[C@H]1O[C@@H](n2c(C#CCN(CC(=O)O)C[C@H]3O[C@@H](n4cnc5c(N)ncnc54)[C@H](O)[C@@H]3O)nc3c(N)ncnc32)[C@H](O)[C@@H]1O |  |  |  | 
15 | Nc1ncnc2c1ncn2[C@@H]1O[C@H](CN2CC#Cc3nc4c(N)ncnc4n3[C@@H]3O[C@H](CNC(=O)CNC(=O)C2)[C@@H](O)[C@H]3O)[C@@H](O)[C@H]1O | inactive | inactive | Active | inactive
